25 molecules from ChEMBL document CHEMBL1140371, “Pyrazolo[3,4-c]pyridazines as novel and selective inhibitors of cyclin-dependent kinases” (J Med Chem, 2005) can be followed below.

Structures are written as SMILES. Values joined by “and” are separate entries in the source; they are usually repeats but may differ in a detail not shown here. Equal values may be shown once.

Assay [1] concerns HT-29. Description: Cytotoxic effect against human colon carcinoma cell line (HT-29). Format: functional, cell-based. The gist of the method: (§1)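 MTT assay on cells in log-phase growth, seeded at 2.5 × 10³ cells/well and kept at 37 °C in 5% CO₂. Compounds were added 24 h after seeding as serial PBS dilutions of a […] DMSO stock. After 72 h exposure, MTT was added for 4 h, then DMSO; absorbance read at 570 nm. At least three experiments; IC50 taken from the mean % absorbance versus concentration.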

Assay [2] deals with HeLa. The assay can be described thus: Cytotoxic effect against human cervical carcinoma cell line (HeLa). The class given is functional, cell-based. The gist of the method: as §1
Assay [3] can be described thus: Inhibitory concentration against CDK1/Cyclin B complex from Marthasterias glacialis M-phase oocytes. The class given is cell-based. The conditions noted are these: oocyte.
Assay [4] relates to PC-3. Description: Cytotoxic effect against human prostate carcinoma cell line (PC-3). The class given is functional, cell-based. The gist of the method: as §1

For `Nc1[nH]nc2nnc(-c3ccc(-c4ccccc4)cc3)c(-c3ccc(-c4ccccc4)cc3)c12`, the IC50 in assay [1] was more than 100 µM; in assay [2], more than 100 µM; in assay [3] it was more than 50 µM.
For the molecule `Nc1[nH]nc2nnc(-c3ccco3)c(-c3ccco3)c12`, the IC50 is more than 100 µM in assay [1], more than 100 µM in assay [2] and 1.5 µM in assay [3].
With `CC(=O)Nc1[nH]nc2nnc(-c3ccccc3)c(-c3ccccc3)c12`, the IC50 is more than 100 µM in assay [1], more than 100 µM in assay [2], more than 100 µM in assay [4] and more than 50 µM in assay [3].
Regarding `Nc1[nH]nc2nnc(-c3ccccn3)c(-c3ccccn3)c12`, the IC50 in assay [1] is 73 µM; in assay [2], more than 100 µM; in assay [3], more than 50 µM.
On to `Nc1nn(CCOCCO)c2nnc(-c3ccccc3)c(-c3ccccc3)c12`, for which the IC50 in assay [1] was more than 100 µM; in assay [2], more than 100 µM; in assay [4], more than 100 µM; in assay [3] it was more than 50 µM.
On to `Nc1n[nH]c2nnc(-c3ccccc3)c(-c3ccccc3)c12`, for which the IC50 was more than 100 µM in assay [1]; more than 100 µM in assay [2]; more than 100 µM in assay [4]; 3 µM and 6.1 µM in assay [3].
For `CCNC(=O)Nc1[nH]nc2nnc(-c3ccccc3)c(-c3ccccc3)c12`, the IC50 was more than 100 µM in assay [1], 60.4 µM in assay [2], more than 100 µM in assay [4] and 7.5 µM in assay [3].
Consider `O=C(Nc1ccccc1)Nc1[nH]nc2nnc(-c3ccccc3)c(-c3ccccc3)c12`, for which the IC50 in assay [1] was more than 100 µM; in assay [2], 2.93 µM; in assay [4], more than 100 µM; in assay [3], 9 µM.
For the molecule `CC(=O)Nc1nn(C(C)=O)c2nnc(-c3ccccc3)c(-c3ccccc3)c12`, the IC50 in assay [1] was more than 100 µM; in assay [2], more than 100 µM; in assay [4], more than 100 µM; in assay [3], more than 50 µM.
Turning to `Nc1[nH]nc2nnc(-c3ccc([N+](=O)[O-])cc3)c(-c3ccc([N+](=O)[O-])cc3)c12`, the results for the IC50 in assay [1], in assay [2] and in assay [3] were more than 100 µM, more than 100 µM and more than 50 µM, respectively.
In assay [3], `CCNC(=O)Nc1[nH]nc2nnc(-c3ccco3)cc12` came in with an IC50 of 8.8 µM.
As for `Cc1n[nH]c2nnc(N)c-2c1C`, the IC50 in assay [1] is more than 100 µM; in assay [2], more than 100 µM; in assay [3], more than 50 µM.
In the case of `Cc1n[nH]c2nnc(N)c-2c1-c1ccccc1`, the IC50 in assay [1] is more than 100 µM; in assay [2], 88.3 µM; in assay [4] it was 72.4 µM; in assay [3], more than 50 µM.
For `Oc1[nH]nc2nnc(-c3ccccc3)c(-c3ccccc3)c12`, in that order: more than 100 µM, more than 100 µM, more than 100 µM and more than 50 µM.
The molecule `CC/N=C(\S)Nc1[nH]nc2nnc(-c3ccco3)cc12` displayed an IC50 in assay [3] of more than 100 µM.
Same read-out and setting: under `NNc1[nH]nc2nnc(-c3ccccc3)c(-c3ccccc3)c12` stands 8.5 µM.
Consider `CC(C)(C)c1ccc(-c2[nH]nc3nnc(N)c-3c2-c2ccc(C(C)(C)C)cc2)cc1`, for which the IC50 was 8.5 µM in assay [1], 8.78 µM in assay [2] and more than 50 µM in assay [3].
For `Nc1[nH]nc2nnc(-c3ccc(C(F)(F)F)cc3)c(-c3ccc(C(F)(F)F)cc3)c12`, in that order: more than 100 µM, more than 100 µM and more than 50 µM.
`CC(=O)n1nc(N)c2c(-c3ccccc3)c(-c3ccccc3)nnc21`: the IC50 in assay [1] was more than 100 µM; in assay [2], more than 100 µM; in assay [4], more than 100 µM; in assay [3] it was more than 50 µM.
In the case of `Nc1nn(COCCO)c2nnc(-c3ccccc3)c(-c3ccccc3)c12`, the IC50 in assay [1] was more than 100 µM; in assay [2] it was more than 100 µM; in assay [4] it was more than 100 µM; in assay [3], more than 50 µM.
Turning to `Nc1nn(Cc2ccccc2)c2nnc(-c3ccccc3)c(-c3ccccc3)c12`, the IC50 in assay [1] is more than 100 µM; in assay [2], more than 100 µM; in assay [4], more than 100 µM; in assay [3], more than 50 µM.
With `Nc1n[nH]c2nnc(-c3ccccc3)cc12`, the IC50 was 80.8 µM in assay [1], more than 100 µM in assay [2] and more than 50 µM in assay [3].
For `COc1ccc(-c2[nH]nc3nnc(N)c-3c2-c2ccc(OC)cc2)cc1`, the IC50 in assay [1] is more than 100 µM; in assay [2], more than 100 µM; in assay [4] it was more than 100 µM; in assay [3], 15 µM.
Regarding `Nc1ccc(-c2[nH]nc3nnc(N)c-3c2-c2ccc(N)cc2)cc1`, the IC50 is 10.5 µM in assay [1], more than 100 µM in assay [2] and more than 50 µM in assay [3].
On to `Nc1[nH]nc2nnc(-c3ccco3)cc12`, for which the IC50 is more than 100 µM in assay [1], more than 100 µM in assay [2], more than 100 µM in assay [4] and 5.3 µM in assay [3].
